23 compounds from ChEMBL document CHEMBL1649498, “Pharmacological exploitation of an off-target antibacterial effect of the cyclooxygenase-2 inhibitor celecoxib against Francisella tularensis” (Antimicrob Agents Chemother, 2009) can be followed below.

Values after ≈ are worked out from the molar mass of the structure shown. Active and inactive are the calls of the source. The rule behind the calls is not given here.

The subject of experiment [1] is Francisella tularensis. Nature of the experiment: Antibacterial activity against Francisella tularensis LVS infected in mouse RAW264.7 cells after 48 hrs by broth microdilution method. Format: functional.
Experiment [2] relates to Francisella novicida. In words: Antibacterial activity against Francisella novicida infected in mouse RAW264.7 cells after 24 hrs by broth microdilution method. The note with it: Francisella tularensis. It is filed as functional, Francisella tularensis subsp. novicida. In a few lines: (§1)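 F. novicida U112 grown overnight on chocolate agar, suspended in PBS and diluted to 5 × 10⁵ CFU/ml in TSB with 0.025% iron(III) pyrophosphate and 0.1% cysteine HCl. CLSI broth microdilution in triplicate, 1 to 64 μg/ml, 37°C for 24 h. MIC was the lowest concentration with no visible growth.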
A general note: In broth dilution the organism is exposed to a series of concentrations in liquid medium.

Experiment [3] deals with Francisella novicida. In words: Antibacterial activity against Francisella novicida infected in mouse RAW264.7 cells at 64 ug/ml after 24 hrs by broth microdilution method in presence of 80% human serum albumin. It is filed as functional, cell-based. Particulars: Francisella tularensis subsp. novicida.
The next experiment deals with Salmonella typhimurium. In words: Antibacterial activity against Salmonella enterica serovar Typhimurium ATCC 14028 infected in mouse RAW264.7 cells at 64 ug/ml after 24 to 48 hrs by broth microdilution method. Particulars: Salmonella enterica subsp. enterica serovar Typhimurium. Format: functional, organism-based.
For a further experiment, the system named is RAW264.7. Nature of the experiment: Cytotoxicity against mouse RAW264.7 cells after 8 hrs by MTT assay. It is filed as cell-based. Particulars: RAW264.7, 8 h. The essentials:
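RAW 264.7 cells at 2.5 × 10⁴/well, at least 6 wells per group, left overnight. Treated in 5% FBS DMEM with agents in DMSO (0.1% final) for 8 h. Then 0.5 mg/ml MTT for 1 h at 37°C, dye dissolved in DMSO, A570 read. Viability taken as % of vehicle control; IC50 from the dose-response.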
On the technique in general: Tetrazolium dyes change colour on reduction, which living cells bring about.

Experiment [4] relates to Francisella novicida. In words: Antibacterial activity against Francisella novicida infected in mouse RAW264.7 cells at 64 ug/ml after 24 hrs by broth microdilution method in presence of 10% human serum albumin. Particulars: Francisella tularensis subsp. novicida. Format: functional, cell-based.
The subject of experiment [5] is Francisella novicida. In words: Antibacterial activity against Francisella novicida infected in mouse RAW264.7 cells at 64 ug/ml after 24 hrs by broth microdilution method in presence of 80% fetal bovine serum. It is filed as functional, cell-based. Particulars: Francisella tularensis subsp. novicida. In a few lines:
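Broth contained 0, 10, 50 or 80% human AB serum (not albumin) or FBS to probe protein binding. NE means no effect at 64 μg/ml.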

For experiment [6], the system named is Francisella tularensis. In words: Antibacterial activity against Francisella tularensis SchuS4 infected in mouse RAW264.7 cells after 24 hrs by broth microdilution method. It is filed as functional. The note with it: SchuS4, 24 h.
In experiment [7] the test system is Francisella tularensis. Nature of the experiment: Antibacterial activity against Francisella tularensis SchuS4 infected in human THP1 cells at 4 ug/ml after 24 hrs by broth microdilution method. It is filed as functional, cell-based. The note with it: THP-1.
Experiment [8] concerns Francisella novicida. Nature of the experiment: Antibacterial activity against Francisella novicida infected in mouse RAW264.7 cells at 64 ug/ml after 24 hrs by broth microdilution method in presence of 50% human serum albumin. Format: functional, cell-based. The note with it: Francisella tularensis subsp. novicida.
Experiment [9] in a line: Selectivity index, ratio of IC50 for mouse RAW264.7 cells to MIC for Francisella novicida. Format: functional.
Another experiment has as its system Escherichia coli. In words: Antibacterial activity against Escherichia coli ATCC 25922 infected in mouse RAW264.7 cells at 64 ug/ml after 24 to 48 hrs by broth microdilution method. Format: functional, organism-based.
Experiment [10] relates to Francisella tularensis. In words: Antibacterial activity against Francisella tularensis SchuS4 infected in mouse RAW264.7 cells at 64 ug/ml after 24 hrs by broth microdilution method. It is filed as functional, cell-based.
Experiment [11] deals with Francisella novicida. Nature of the experiment: Antibacterial activity against Francisella novicida infected in mouse RAW264.7 cells at 64 ug/ml after 24 hrs by broth microdilution method. It is filed as functional, cell-based. The note with it: Francisella tularensis subsp. novicida. The essentials:
as §1

Experiment [12] deals with Francisella tularensis. Nature of the experiment: Antibacterial activity against Francisella tularensis LVS infected in mouse RAW264.7 cells at 64 ug/ml after 48 hrs by broth microdilution method. It is filed as functional, cell-based.

In general, MIC refers to the lowest concentration found to suppress growth. High values mean weaker potency, low ones greater potency. On to `NC(=O)c1ccc(-n2nc(C(F)(F)F)cc2-c2c3ccccc3cc3ccccc23)cc1`, for which the MIC in the experiment on Francisella tularensis [1] and against Francisella novicida [2] was 16 µg/mL (≈ 37.1 µM) each time.
One may read the IC50 as the point on the concentration scale where inhibition reaches its midpoint. A high value points to a need for much substance. Consider `Cc1ccc(-c2cc(C(F)(F)F)nn2-c2ccc(S(N)(=O)=O)cc2)cc1` [CELECOXIB], for which the outcome with Francisella novicida [3], in the experiment with Salmonella typhimurium, in the experiment with Francisella novicida [4], with Francisella novicida [5], in the experiment with Francisella tularensis [7] and in the experiment on Francisella novicida [8] was inactive. Further, the result with Escherichia coli was inactive. Moreover, the MIC worked out at 16 µg/mL (≈ 42 µM) against Francisella tularensis [1], 16 µg/mL (≈ 42 µM) with Francisella tularensis [6] and 32 µg/mL (≈ 83.9 µM) with Francisella novicida [2]. This compound also displayed an IC50 with RAW264.7 of 17 µg/mL (≈ 44.6 µM). Also, in experiment [9], the Ratio is reported as 0.5.
For the compound `COc1ccc2cc(-c3cc(C(F)(F)F)nn3-c3ccc(N)cc3)ccc2c1`, the MIC in the experiment with Francisella tularensis [1] and against Francisella novicida [2] was 16 µg/mL (≈ 41.7 µM) each time.
In the case of `CCCCc1ccc(-c2cc(C(F)(F)F)nn2-c2ccc(C(N)=O)cc2)cc1`, the minimum inhibitory concentration (MIC) worked out at 8 µg/mL (≈ 20.7 µM) against Francisella tularensis [1] and 16 µg/mL (≈ 41.3 µM) in the experiment with Francisella novicida [2].
On to `Nc1ccc(-n2nc(C(F)(F)F)cc2-c2ccc(-c3ccccc3)cc2)cc1`, for which the minimal inhibitory concentration (MIC) against Francisella tularensis [1] and with Francisella novicida [2] was 4 µg/mL (≈ 10.5 µM) throughout. Inhibition in the experiment with RAW264.7 was half-maximal at 15 µg/mL (≈ 39.5 µM) (IC50). For the same compound, the Ratio in experiment [9] is 3.8.
On to `NC(=O)c1ccc(-n2nc(C(F)(F)F)cc2-c2ccc(-c3ccc(Cl)cc3)cc2)cc1`, for which the MIC was 2 µg/mL (≈ 4.53 µM) with Francisella tularensis [1] and 4 µg/mL (≈ 9.05 µM) in the experiment on Francisella novicida [2]. The same compound returned a 50% inhibitory concentration (IC50) in the experiment with RAW264.7 of 9 µg/mL (≈ 20.4 µM). Also, the Ratio in experiment [9] is listed as 2.3.
For the compound `Nc1ccc(-n2nc(C(F)(F)F)cc2-c2ccc(-c3ccc(Br)cc3)cc2)cc1`, the MIC in the experiment on Francisella tularensis [1] and with Francisella novicida [2] was 4 µg/mL (≈ 8.73 µM) each time. The IC50 with RAW264.7 is 46 µg/mL (≈ 100 µM). In the experiment with Francisella tularensis [10], the result was Active. Besides, the Ratio in experiment [9] is 11.5.
For `Nc1ccc(-n2nc(C(F)(F)F)cc2-c2cccc3ccccc23)cc1`, the MIC amounted to 8 µg/mL (≈ 22.6 µM) with Francisella tularensis [1] and 16 µg/mL (≈ 45.3 µM) against Francisella novicida [2].
Turning to `NC(=O)c1ccc(-n2nc(C(F)(F)F)cc2-c2ccc(-c3ccc(C(F)(F)F)cc3)cc2)cc1`, the result in the experiment on Francisella novicida [11] and in the experiment with Francisella tularensis [12] was inactive.
In the case of `NS(=O)(=O)c1ccc(-n2nc(C(F)(F)F)cc2-c2ccc(-c3cc(Cl)c(Cl)cc3Cl)cc2)cc1`, the MIC in the experiment with Francisella tularensis [1] was determined as 1 µg/mL (≈ 1.83 µM); against Francisella novicida [2], 2 µg/mL (≈ 3.66 µM). In the experiment with RAW264.7, this compound came in with an IC50 of 2.4 µg/mL (≈ 4.39 µM). Further, in experiment [9], the Ratio stood at 1.2.
Take `CS(=O)(=O)c1ccc(C2=C(c3ccccc3)C(=O)OC2)cc1` [ROFECOXIB]: the outcome in the experiment with Salmonella typhimurium, with Francisella novicida [11], with Francisella tularensis [10], in the experiment on Francisella tularensis [12] and in the experiment on Escherichia coli was inactive.
For the compound `Cc1cc(C)cc(-c2ccc(-c3cc(C(F)(F)F)nn3-c3ccc(C(N)=O)cc3)cc2)c1`, the result in the experiment with Francisella novicida [11] and in the experiment on Francisella tularensis [12] was inactive.
With `CCCCc1ccc(-c2ccc(-c3cc(C(F)(F)F)nn3-c3ccc(C(N)=O)cc3)cc2)cc1`, the result in the experiment on Francisella novicida [11] and with Francisella tularensis [12] was inactive.
In the case of `Nc1ccc(-n2nc(C(F)(F)F)cc2-c2ccc(-c3cc(Cl)c(Cl)cc3Cl)cc2)cc1`, the lowest concentration to inhibit growth in the experiment with Francisella tularensis [1] (MIC) was 4 µg/mL (≈ 8.29 µM). The outcome in the experiment with Francisella novicida [11] was inactive.
For `Cc1ccc(-c2ccc(-c3cc(C(F)(F)F)nn3-c3ccc(C(N)=O)cc3)cc2)cc1`, the MIC in the experiment with Francisella tularensis [1] and against Francisella novicida [2] was 8 µg/mL (≈ 19 µM) each time.
For `FC(F)(F)c1cc(-c2ccc3ccc4ccccc4c3c2)n(-c2ccccc2)n1`, the outcome in the experiment with Francisella novicida [11] and in the experiment on Francisella tularensis [12] was inactive.
For the compound `Cc1ccc(-c2ccc(-c3cc(C(F)(F)F)nn3-c3ccc(S(C)(=O)=O)cc3)cc2)cc1`, the result in the experiment with Francisella novicida [11] and in the experiment with Francisella tularensis [12] was inactive.
`NS(=O)(=O)c1ccc(-n2nc(C(F)(F)F)cc2-c2ccc(-c3ccc(Cl)cc3)cc2)cc1`: the MIC against Francisella tularensis [1] and with Francisella novicida [2] was 4 µg/mL (≈ 8.37 µM) each time. The compound also had an IC50 in the experiment with RAW264.7 of 4.8 µg/mL (≈ 10 µM). The Ratio in experiment [9] was determined as 1.2.
In the case of `NC(=O)c1ccc(-n2nc(C(F)(F)F)cc2-c2ccc(-c3ccccc3)cc2)cc1`, the MIC amounted to 8 µg/mL (≈ 19.6 µM) against Francisella tularensis [1] and 16 µg/mL (≈ 39.3 µM) against Francisella novicida [2].
Consider `NC(=O)c1ccc(-n2nc(C(F)(F)F)cc2-c2ccc(-c3cc(Cl)cc(Cl)c3)cc2)cc1`, for which the minimum inhibitory concentration (MIC) in the experiment on Francisella tularensis [1] amounted to 4 µg/mL (≈ 8.4 µM); against Francisella novicida [2], 16 µg/mL (≈ 33.6 µM).
Regarding `CC(C)(C)c1ccc(-c2ccc(-c3cc(C(F)(F)F)nn3-c3ccc(C(N)=O)cc3)cc2)cc1`, the result in the experiment with Francisella novicida [11] and in the experiment with Francisella tularensis [12] was inactive.
With `CS(=O)(=O)c1ccc(-n2nc(C(F)(F)F)cc2-c2ccc(F)cc2)cc1`, the outcome in the experiment with Francisella novicida [11] and in the experiment with Francisella tularensis [12] was inactive.
With `NS(=O)(=O)c1ccc(-n2nc(C(F)(F)F)cc2-c2cccc3ccccc23)cc1`, the MIC was found to be 8 µg/mL (≈ 19.2 µM) with Francisella tularensis [1] and 16 µg/mL (≈ 38.3 µM) against Francisella novicida [2].
